Experimental data reported in ChEMBL document CHEMBL1154838, “Stolonoxides E and F, cytotoxic metabolites from the marine ascidian Stolonica socialis” (2010).

Tests used:
Type in all cases: functional
MDA-MB-231 = experiment: Cytotoxicity against human MDA-MB-231 cells after 72 hrs by SRB assay; details: MDA-MB-231, 72 h; for CC50: read-out: LC50 (the source's name)
Procedure, shortened: (§1)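 Cells kept in RPMI with 10% fetal calf serum, 2 mM L-glutamine, 100 U/mL penicillin/streptomycin, 37 °C, 5% CO2. Triplicate cultures exposed 72 h to 10 concentrations, 10 to 0.0026 µg/mL. Fixed in 1% glutaraldehyde 15 min, stained with 0.4% SRB 30 min at room temperature, extracted in 10 mM trizma base, absorbance read at 490 nm. GI50 from NCI algorithm, corrected for starting cell count. Doxorubicin positive control, DMSO vehicle.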

HT-29 = experiment: Cytotoxicity against human HT-29 cells after 72 hrs by SRB assay; details: HT-29, 72 h; procedure, shortened: as §1
A549 = experiment: Cytotoxicity against human A549 cells after 72 hrs by SRB assay; details: A549, 72 h; procedure, shortened: as §1

| Compound | GI50 (MDA-MB-231) [µM] | TGI (MDA-MB-231) [µM] | CC50 (MDA-MB-231) [µM] | GI50 (HT-29) [nM] | TGI (HT-29) [µM] | GI50 (A549) [µM] | TGI (A549) [µM] | LC50 (concentration killing 50% of starting cells) (HT-29) [µM] | LC50 (A549) [µM] |
| --- | --- | --- | --- | --- | --- | --- | --- | --- | --- |
| COc1cccc2c1C(=O)c1c(O)c3c(c(O)c1C2=O)C[C@@](O)(C(=O)CO)C[C@@H]3O[C@H]1C[C@H](N)[C@H](O)[C@H](C)O1 [DOXORUBICIN] | 0.038 | 0.31 | 2.41 | 66 | 0.4 | 0.062 | 0.26 |  |  |
| O=C(O)C[C@@H]1CC[C@@H]([C@@H]2CC[C@@H](CCCCCCC3\C=C/C=C\C=C/C3)O2)OO1 (stereo not given in full) [STOLONOXIDE E] | 4.94 | 5.44 | 6.18 | 3960 | 5.19 | 7.91 | 8.16 | 6.67 | 8.65 |
| O=C(O)C[C@@H]1CC[C@@H]([C@H]2CC[C@H](CCCCCCC3\C=C/C=C\C=C/C3)O2)OO1 (stereo not given in full) [STOLONOXIDE F] | 4.7 | 5.44 | 6.18 | 2720 | 3.21 | 5.44 | 5.93 | 3.71 | 6.67 |
